Screens (PubChem BioAssay)
TRPN1 ag = agonists of zebrafish TRPN1 channel; 220,000 compounds, 0.18% hits; HEK293 zebrafish TRPN1-YFP, Fluo-8 calcium fluorescence; 100% = response to 87 µM carbachol; activation, % at 3 µM;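 active = activation above its plate's cutoff, the mean activation of test wells on that plate plus 3 SD, cut at about 19% in these data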
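Control set: carbachol 87 µM as high control, DMSO as low control; system: HEK293 stable line with zebrafish TRPN1-YFP; read-out: % activation versus carbachol response; detection: intracellular calcium fluorescence with Fluo-8; doses: single test compound dose, 3 µM nominal, 0.3% DMSO; schedule: dye 1 h 37 °C plus 30 min RT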
OXTR agonist = human OXTR agonism; P30559; CHO-OTR cells, Fluo-8 calcium fluorescence; normalized: DMSO 0%, oxytocin 100%; activation, % at 3 µM; 320,000 compounds, 0.32% hits;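 active = activation above the mean of all tested compounds plus 3 SD, cutoff set per screening run, cut at about 20% in these data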;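 also: peak over basal fluorescence ratio from a 100 s FLIPR kinetic read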
Target sequence (P30559 whole entry, looked up): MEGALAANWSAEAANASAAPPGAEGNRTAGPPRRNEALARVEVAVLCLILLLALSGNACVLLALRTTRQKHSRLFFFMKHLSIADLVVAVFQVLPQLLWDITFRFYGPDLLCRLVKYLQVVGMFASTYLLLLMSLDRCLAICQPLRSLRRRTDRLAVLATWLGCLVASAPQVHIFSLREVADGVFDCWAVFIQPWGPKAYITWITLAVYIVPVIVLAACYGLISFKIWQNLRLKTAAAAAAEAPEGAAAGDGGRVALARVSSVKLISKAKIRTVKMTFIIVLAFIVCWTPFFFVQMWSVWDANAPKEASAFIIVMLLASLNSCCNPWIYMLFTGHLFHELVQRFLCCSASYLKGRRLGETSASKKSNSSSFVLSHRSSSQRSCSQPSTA
OXTR potentiator = human OXTR potentiation; P30559; 320,000 compounds, 0.061% hits; activation, % at 3 µM; CHO-OTR cells, Fluo-8 calcium fluorescence, potentiator mode; 0% = oxytocin EC15, 100% = EC100;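 active = activation above that plate's cutoff, the mean activation of tested compounds plus 3 SD, cut at about 6.6% in these data, passing the limit was not always enough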
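System: human OTR in CHO cells / Also added: sub-maximal oxytocin, roughly EC15 / Control set: EC15 oxytocin low, 75 nM oxytocin high / Schedule: 6 min compound pre-incubation at room temperature, 100 s kinetic read / Compound: single-point 3.0 µM / Replication: singlicate / Technique: Fluo-8 calcium dye fluorescence / Read-out basis: % activation of max/min ratio relative to oxytocin controls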
TRPML3 ag = agonists of human TRPML3 channel. Q8TDD5. HEK293 TRPML3-YFP, Fluo-8 calcium fluorescence; 100% = the carbachol control signal. activation, % at 3 µM. 220,000 compounds, 0.29% hits. AID 1448;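 active = activation above its plate's cutoff, the mean activation of the plate's test wells plus 3 SD, cut at about 12% in these data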
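Test system – HEK293 line with stable expression of human TRPML3-YFP channel · Control set – carbachol 87 µM final as high control (100%), DMSO as low control (0%) · Signal – Fluo-8 calcium dye fluorescence, ex 470-495, em 515-575 nm · Incubation – 1-h 37 °C dye load, 5-s basal, 120-s post-compound reads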
V1R ag counter = activates human V1a receptor in oxytocin agonist counter-screen; CHO-V1R cells, Fluo-8 calcium fluorescence, agonist mode; 0% DMSO, 100% 3 nM vasopressin; activation, % at 3 µM; 320,000 compounds, 0.25% hits; AID 2797;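 active = activation above the mean activation of all tested compounds plus 3 SD, per screening run, cut at about 20% in these data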;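 also: signal is peak over basal fluorescence ratio across a 100 second FLIPR read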
Numbers stand for hits; n = inactive; x = no result shown. Most compounds without a hit are left out; they make up all but 0.55% or so of the library.

SMILES	TRPN1 ag	OXTR agonist	OXTR potentiator	TRPML3 ag	V1R ag counter
CC(C)n1cc(CN2CCCC(C(=O)Nc3cccc(-c4cc5ccccc5[nH]4)c3)C2)cn1 (stereo not drawn)	x	24	n	x	26
O[C@@H](c1cc(C(F)(F)F)nc2c(C(F)(F)F)cccc12)[C@H]1CCCCN1	x	n	n	x	n
COc1ccc(NC(=O)CN(C)C(=O)c2oc3c(ccc4ccccc43)c2C)cc1	x	n	n	x	n
CC(=O)Nc1ccc(N2C(=O)c3cccc4c(O)ccc(c34)C2=O)cc1	x	172	n	x	174
Cc1ccc(NC(=O)CN(C)S(=O)(=O)c2ccc(Cl)s2)c(O)c1	x	n	n	x	n
CCOC(=O)C1(CC2CCCCO2)CCN(Cc2cc3ccccc3[nH]2)CC1 (stereo not drawn)	30.0	31.3	n	23.9	27.7
O=S(=O)(/N=S1/CC=CCN1S(=O)(=O)c1ccccc1)c1ccccc1 (stereo not drawn)	n	29	n	n	31
CCCCc1ncc(CN2CCC(CC3CCCCO3)(C(=O)OCC)CC2)[nH]1 (stereo not drawn)	n	n	n	n	n
CCN(CC)c1ccc(C(=O)O)cc1	n	n	n	n	n
NC(=O)C1CCN(CC(=O)Nc2ccccc2C(=O)NC2CC2)CC1	x	n	n	x	n
CCOc1ccc(-c2c(C(=O)N/N=C/c3ccsc3)nnn2-c2nonc2N)cc1	x	29.1	n	x	20.9
CC(=O)Nc1cccc(-c2cnc(N)c(C(=O)c3cccnc3)n2)c1	x	n	n	x	n
CC(=O)c1sc2nsc(SCCN3CCCCC3)c2c1N	n	n	n	n	n
Cc1ccc(NC(=O)CN2C(=O)NC(C)(C3CC3)C2=O)cc1S(=O)(=O)N1CCCCC1 (stereo not drawn)	x	n	n	x	n
CCN1C/C(=C/c2ccc(N3CCOCC3)cc2)C(=O)/C(=C/c2ccc(N3CCOCC3)cc2)C1	n	25.7	n	n	21.6
CCCOc1ccc(-c2c(C(=O)N/N=C/c3ccc(OC)cc3)nnn2-c2nonc2N)cc1	n	n	n	n	n
FC(F)(F)c1cnc(NNC(=S)Nc2ccc(Cl)cc2)c(Cl)c1	26	n	n	18	n
CCCN1C=CC(=C/C=C(\C#N)C(=O)OCC)C=C1	19.2	61.8	n	15.4	49.0
CC(=O)Nc1ccc(S(=O)(=O)N(C)C2CCN(C)CC2)cc1	x	n	n	x	n
COc1ccc2cc(C(=O)N/N=C/c3sc4ccccc4c3O)ccc2c1	n	36	n	n	35
CCC1(c2ccc(F)cc2)NC(=O)N(CC(=O)c2cc(C)n(C3CC3)c2C)C1=O (stereo not drawn)	x	31	n	x	30
COCc1nnc(SCC(=O)NCc2ccccc2)n1-c1ccccc1	25	n	n	n	n
NS(=O)(=O)c1ccc(-c2c(-c3ccccc3)sc3ccccc23)cc1	x	n	n	x	n
Nc1nc(C2CC2)c(Sc2sc(N)nc2C2CC2)s1	n	25	n	n	25
Cn1c2c(c(=O)n(C)c1=O)C(C(F)(F)F)(C(F)(F)F)N=C(c1ccc(Cl)cc1)N2	29.3	n	n	20.4	n
SMILES	TRPN1 ag	OXTR agonist	OXTR potentiator	TRPML3 ag	V1R ag counter
O=C1c2cccc3c(O)ccc(c23)C(=O)N1c1ccc(Cl)cc1	x	186	n	x	184
CCCCCCN1C=CC(=C/C=C(\C#N)C(=O)OCC)C=C1	65.2	176.9	n	55.2	149.4
CN(C)CCCN1C(=O)c2cccc3c(Br)ccc(c23)C1=O	n	n	n	n	n
Cc1ccc(S(=O)(=O)N(C)C[C@@H]2Oc3ccc(NC(=O)Nc4cccc5ccccc45)cc3C(=O)N([C@H](C)CO)C[C@H]2C)cc1	x	n	n	x	n
COc1ccc(NC(=O)CN2C(=O)NC3(CCCCC3C)C2=O)cc1OC (stereo not drawn)	x	n	n	x	n
CC1CCCC(C)N1C(=O)COC(=O)c1ccc2ccccc2n1 (stereo not drawn)	x	n	n	x	n
CC(=O)OCCn1c(C)[n+](CCOC(C)=O)c2cc(Cl)c(Cl)cc21	n	n	n	n	n
COc1ccc(CNC(=O)C2CCC(CNC(=O)[C@@H]3Cc4ccccc4CN3)CC2)cc1 (stereo partly drawn)	x	n	n	x	n
COc1ccc(NS(=O)(=O)c2cccc(C(=O)OCC(=O)Nc3cc(C)on3)c2)cc1	n	n	n	n	n
Cc1cccc(N(CC(=O)NC2CCCC2)C(=O)c2nsc(Cl)c2Cl)c1C	n	n	n	n	n
COc1ccc(C(=O)/C=C2\Sc3ccccc3N2C)cc1	n	n	n	n	n
O=C(COC(=O)c1c[nH]c2ccccc12)NC1CCCCC1	x	n	n	x	n
O=C1c2cccc3c(O)ccc(c23)C(=O)N1Cc1ccco1	79	x	x	38	x
COc1cc(/C=C2\SC(=Nc3ccccc3)NC2=O)cc(Cl)c1O	x	89	n	x	70
Cc1nn(-c2ccc([N+](=O)[O-])cc2)c2c1C(c1ccc(OC(F)F)cc1)N1C(=N2)C(=O)Nc2ccccc21 (stereo not drawn)	n	n	n	n	n
COc1cccc(CCNC(=O)CCCC(=O)c2ccccc2)c1	x	n	n	x	n
N#CC(C#N)=C(Nc1ccc(F)cc1)SCc1cccc(Br)c1	25	n	n	21	n
CC(=O)Nc1ccc(/C=N/N2C(=O)NC(C)(c3ccc(OC(F)F)cc3)C2=O)cc1 (stereo not drawn)	n	55.2	n	n	38.5
O=C1/C(=C/c2ccccc2)Nc2ccccc21	n	46	n	n	42
Cc1cnc(NC(=O)Cc2ccc(Br)cc2)s1	x	n	n	x	n
O=C(Cc1ccc(Br)cc1)Nc1ncc([N+](=O)[O-])s1	21	n	n	14	n
COc1ccc(C(=O)CSc2nnc(-c3ccc(C)cc3)o2)cc1	n	n	n	n	n
COc1cc(NC(=O)c2ccccc2)c(OC)cc1NC(=O)CN1C(=O)NC2(CCCCC2)C1=O	x	n	n	x	n
O=C1c2ccccc2C(=O)N1c1ccc(Cl)cc1	n	n	n	n	n
CCSC1=NSC2=NC(=O)/C(=C\c3coc4ccccc4c3=O)C(=N)N12	25.2	62.3	n	14.6	46.6
SMILES	TRPN1 ag	OXTR agonist	OXTR potentiator	TRPML3 ag	V1R ag counter
O=C(OCCN1C(=O)c2cccc3c(N4CCOCC4)ccc(c23)C1=O)c1cccc(Cl)c1	n	23	n	n	22
Cc1[nH]c2ccccc2c1C(=O)CSc1ccc(Cl)cc1	n	n	n	n	n
C/C(=N\Nc1ncnc2sc(C)c(C)c12)c1ccccn1	x	123.7	n	x	134.2
CCCn1c(N)c(N(CCOC)C(=O)CSc2c(Cl)cccc2Cl)c(=O)[nH]c1=O	x	n	n	x	n
CC1CN(C(=O)CNC(=O)COc2ccccc2)CC(C)O1 (stereo not drawn)	x	n	n	x	n
O=C1c2cccc3c(N4CCCCC4)ccc(c23)C(=O)N1c1ccccn1	n	41.7	n	n	40.4
